Screens as filed in PubChem.
GSK3A inh: blockers of GSK3A enzyme activity – biochemical, luminescence, cell-free homogeneous, HTS, primary screen; AID 2650, 2010; Glycogen synthase kinase-3 alpha (Homo sapiens), P49840; actives 0.1% (n = 320,000); inhibition, % at 10 µM; GSK-3 alpha kinase, ADP-Glo luminescence, 60 min;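 active = more than half of replicates show inhibition above 20%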;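 note: GST-tagged GSK-3 alpha with peptide substrate and 25 µM ATP; 0% = DMSO neutral wells and 100% = GW8510 positive control wells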
STK33 inh: inhibitors of purified STK33 kinase, primary screen, biochemical, ADP-Glo luminescence, homogeneous, cell-free; actives 0.073% (n = 320,000); AID 2661, 2010; inhibition, % at 10 µM; MBP phosphorylation;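 active = inhibition at or above 25%, using the most active replicate where run in duplicate; inactive = inhibition below 25%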
Target sequence (Q9BYT3 whole entry, looked up): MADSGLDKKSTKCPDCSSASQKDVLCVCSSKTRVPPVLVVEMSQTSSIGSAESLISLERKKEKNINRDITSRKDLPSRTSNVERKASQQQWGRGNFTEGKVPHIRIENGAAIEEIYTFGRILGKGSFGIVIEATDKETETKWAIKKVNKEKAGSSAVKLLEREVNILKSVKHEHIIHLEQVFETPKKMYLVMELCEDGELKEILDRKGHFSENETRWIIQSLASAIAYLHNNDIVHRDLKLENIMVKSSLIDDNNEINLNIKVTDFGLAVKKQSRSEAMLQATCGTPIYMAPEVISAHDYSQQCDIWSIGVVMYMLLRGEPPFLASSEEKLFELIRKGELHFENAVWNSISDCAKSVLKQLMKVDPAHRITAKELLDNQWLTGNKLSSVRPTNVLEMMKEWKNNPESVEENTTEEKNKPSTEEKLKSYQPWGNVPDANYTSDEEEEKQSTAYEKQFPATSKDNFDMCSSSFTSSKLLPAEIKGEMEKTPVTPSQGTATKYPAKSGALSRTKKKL
DYRK1A inh: rat Dyrk1A kinase inhibitors, primary screen, biochemical, single point, plate reader. inhibition, % at 12.5 µM. AID 504441, 2011. Dual specificity tyrosine-phosphorylation-regulated kinase 1A (Rattus norvegicus), Q63470. ADP-Glo luminescence, NFATc1 peptide. actives 0.43% (n = 310,000); in the data active = inhibition above about 50%;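 note: plate controls were vehicle with enzyme for no effect and no enzyme for full effect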
GSK3beta inhib: human GSK3beta kinase inhibitors, primary screen, biochemical, cell-free homogeneous, HTS; actives 0.038% (n = 300,000); GST-GSK3beta kinase, ADP-Glo luminescence, 60 min; active compounds read low; activity score (negative = inhibition), % at 10 µM; Glycogen synthase kinase-3 beta (Homo sapiens), P49841; AID 2097, 2009;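 active = more than half of replicate wells score below -50%, meaning over 50% inhibition versus plate controls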;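 note: 0% = median DMSO wells and -100% = median GW8510 positive control wells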
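Assay system: GST-tagged human GSK3beta kinase, cell-free; Input: 1.6 ng GSK3beta; Medium: Tris/MgCl2 kinase buffer; Timing: 60 min enzyme reaction, room temperature; Signal: ADP-Glo luminescence quantifying ADP generated by kinase; Evaluation: score relative to plate controls; Benchmarks: DMSO neutral wells and GW8510 at 20 µM as positive.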
Dyrk1A artifact: ADP-Glo luciferase interference without Dyrk1A, dose response, artefact control for Dyrk1A inhibitor project, biochemical, luminescence, cherry-pick, set 02; shares compounds with DYRK1A inh; ADP-Glo luciferase artifact assay, no Dyrk1A; AC50, µM (highest dose often 12 µM), for inactives: at the top dose activity change, negative = inhibition; 1,300 tested, under 10 active;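 active = fitted half-maximal dose AC50 no more than ten times the top valid tested dose, with luminescence dropping as dose rises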
An asterisk follows results filed as active; . = no result shown. Many of the other results were omitted from the sample, so hits are more common in it than they were.

SMILES	GSK3A inh	STK33 inh	DYRK1A inh	GSK3beta inhib	Dyrk1A artifact
CCN(CC)c1ccc(/C=C2\C(=O)c3ccc(C(=O)O)cc3C2=O)cc1	23	61*	61*	.	5%
CC(=O)Nc1ccc(S(=O)(=O)N(C)CC(=O)Nc2nc3ccccc3[nH]2)cc1	.	.	-3	.	.
Cc1ccc(C(=O)c2coc3ccc(OCC(=O)O)cc23)cc1	89*	3	70*	-72*	10%
COc1ccc(-c2ccnc3c(Br)c(C)nn23)cc1	-2	0	8	.	.
CC1CCc2nc(NC(=O)c3ccc(N4C(=O)CCC4=O)cc3)sc2C1 (configuration not stated)	1	2	56*	1	6%
CC(C)(O)[C@H](O)COc1c2ccoc2cc2oc(=O)ccc12	2	0	48	1	.
Nc1ccc(S(=O)(=O)NN=CC=Cc2ccccc2[N+](=O)[O-])cc1	.	.	1	.	.
Cc1c(C(=O)Nc2cc(F)ccc2F)sc2nc3n(c(=O)c12)CCCCC3	0	1	-6	-1	.
Cc1ccc(-c2nc(NCc3ccco3)c3ccccc3n2)cc1	-2	-1	2	4	.
COCc1ccccc1C1=CC(=O)C[C@H](c2ccc(OC)cc2)C1	-2	1	0	.	.
Fc1ccccc1NC(=S)Nc1cccc2cnccc12	10	6	65*	-4	9%
NS(=O)(=O)c1ccc(Nc2nc(-c3ccc(O)cc3O)cs2)cc1	61*	17	68*	-28	7%
CC(Oc1ccccc1F)C(=O)NNC(=O)CCNC(=O)c1ccccc1Cl (configuration not stated)	-16	2	-7	1	.
CCOC(=O)c1[nH]c2ccc(OC)cc2c1NC(=O)OC	.	0	-2	0	.
O=C1CCCC2=C1Sc1ccccc1N2	26	6	57*	-23	8%
O=C1CC(c2ccc(Cl)cc2)CC(O)=C1C=NCCO (configuration not stated)	-2	-2	-1	1	.
CCCC[n+]1ccc(-c2nc3ccc([N+](=O)[O-])cc3[nH]2)cc1	23	1	83*	0	12%
Cn1c(O)c(C2=c3ccccc3=NC2=O)[nH]c1=S	-1	-2	-5	-5	.
CN(C(=O)COC(=O)c1cc(=O)[nH]c2ccccc12)c1ccccc1	0	0	1	.	.
COc1ccccc1N=c1oc2cc(O)ccc2cc1C(=O)NCC1CCCO1 (configuration not stated)	0	-3	-3	1	.
C[C@@H]1O[C@@H](OC[C@H]2O[C@@H](Oc3c(-c4ccc(O)c(O)c4)oc4cc(O)cc(O)c4c3=O)[C@H](O)[C@@H](O)[C@@H]2O)[C@H](O)[C@H](O)[C@H]1O	27	1	77*	-32	10%
Cc1cccc(Nc2cc(C)c3c(O)cccc3n2)c1C	2	0	68*	-1	7%
Cc1ccc(S(=O)(=O)N2C[C@@H]3[C@H]4CC[C@H](C4)[C@@H]3[C@@H](C)[C@@H]2c2ccn([Si](C(C)C)(C(C)C)C(C)C)c2)cc1	.	.	-4	.	.
COc1ccc2nc(Cl)cc(Cl)c2c1	-3	0	-5	3	.
CC(c1nc2ccccc2n1Cc1ccccc1)N1CCCCC1 (configuration not stated)	0	-2	9	2	.
SMILES	GSK3A inh	STK33 inh	DYRK1A inh	GSK3beta inhib	Dyrk1A artifact
CC(Oc1ccccc1Cl)C(=O)N(Cc1cccs1)C1CCS(=O)(=O)C1 (configuration not stated)	-1	-2	7	-1	.
N#Cc1ccccc1CSc1nnc(-c2ccncc2)o1	21	2	26	-52*	.
C(=N\NC1=Nc2cccc3cccc1c23)/c1ccccn1	.	.	53*	2	9%
Cc1ccc(S(=O)(=O)N(C)c2ccc(C(=O)N(C)Cc3nc4ccccc4c(=O)[nH]3)cc2)cc1	.	.	8	.	.
COc1ccc(OCc2nn[nH]n2)cc1	-3	0	.	-1	.
COC(=O)c1ccc(COc2ccccc2/C=C/C(=O)c2ccc(OCC(=O)O)cc2)cc1	-2	50*	-2	-8	.
CN(C)CCNc1ccc(CO)c2sc3ccc(O)cc3c(=O)c12	.	.	77*	.	7%
Clc1ccccc1CSc1nnc(-c2ccncc2)o1	54*	0	30	1	.
N#Cc1c(-c2ccccc2Cl)c2c([nH]c1=O)-c1ccccc1OC2	55*	3	2	-10	.
S=c1[nH]c2ccccc2n2c(=S)[nH]nc12	7	3	56*	0	7%
C=C(C)[C@@H](O)COc1c2ccoc2cc2oc(=O)ccc12	6	2	59*	.	8%
CC(=O)N1c2ccc(S(=O)(=O)N3CCCC(C(=O)N4CCCC(C)C4)C3)cc2CC1C (configuration not stated)	-1	-2	0	1	.
Cc1ccc2c(c1)COc1c3ccc(C(=O)N4CCCCC4)cc3nn1-2	-5	-1	-5	-3	.
O=C1C(F)=CC(COC(c2ccccc2)(c2ccccc2)c2ccccc2)OC1n1cc(F)c(=O)[nH]c1=O (configuration not stated)	.	.	1	.	.
CC(=O)c1ccc2noc(-c3ccc(F)cc3)c2c1	7	4	24	-6	.
Nc1nc(NCCCN2CCOCC2)nc(Nc2cccc(F)c2)c1[N+](=O)[O-]	57*	-3	38	-71*	.
Clc1cccc(Cc2nn[nH]n2)c1	-9	3	59*	3	11%
Cc1ccc(S(=O)(=O)n2cnc3cc([N+](=O)[O-])ccc32)c(C)c1C	0	1	41	2	.
O=C(O)CSc1ncnc2scc(-c3ccccc3)c12	8	7	73*	1	11%
CC(=O)Nc1nonc1NC(C)=O	-3	-2	-1	0	.
O=C(COc1ccccc1)Nc1cccc(-c2nn[nH]n2)c1	20	4	70*	-1	7%
COc1ccc(NC(=O)/C(C#N)=C\c2ccc(-c3cccc(C(=O)O)c3C)o2)cc1	-10	6	78*	0	10%
